Legend:
[1] = system: Acinetobacter baumannii; experiment: Antibacterial activity against carbapenem susceptible Acinetobacter baumannii isolate PR-452 assessed as inhibition of bacterial growth in presence of 20 ug/ml sulbactam by microdilution method; format: functional; conditions: dose 20 µg/ml
Procedure, shortened: (§1)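 MIC by broth microdilution using iron-depleted (Chelex-treated) cation-adjusted Mueller-Hinton broth and 6 × 10^4 cfu/mL inoculum. Compound serially diluted with sulbactam held constant at 20 μg/mL.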

[2] = biological target: COX-1 (Homo sapiens, UniProt P23219); experiment: Inhibition of COX-1 (unknown origin) at 30 uM
[3] = system: Acinetobacter baumannii; experiment: Antibacterial activity against carbapenem resistant Acinetobacter baumannii isolate PR-345 assessed as inhibition of bacterial growth at 1:1 compound to sulbactam concentration by microdilution method; format: functional
Procedure, shortened: (§2)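 Iron-depleted (Chelex-treated) cation-adjusted Mueller-Hinton broth microdilution; inoculum 6 × 10^4 cfu/mL. Test agent and sulbactam mixed 1:1 by mass and serially 2-fold diluted together. MIC in μg/mL.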

[4] = Permeability in human Caco-2 cells; format: ADME, cell-based
[5] = system: Pseudomonas aeruginosa; experiment: Antibacterial activity against wild type Pseudomonas aeruginosa isolate PR-651 leucine at 533 residue assessed as inhibition of bacterial growth by microdilution method; format: functional
Procedure, shortened: (§3)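 Broth microdilution MIC in iron-depleted (Chelex resin-treated) cation-adjusted Mueller-Hinton broth, following the protocol used for siderophore-containing antibiotics. Inoculum was lowered to 6 × 10^4 cfu/mL.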

[6] = system: Acinetobacter baumannii; experiment: Antibacterial activity against carbapenem susceptible Acinetobacter baumannii isolate PR-452 assessed as inhibition of bacterial growth at 1:1 compound to sulbactam concentration by microdilution method; format: functional; procedure, shortened: as §3
[7] = system: Acinetobacter baumannii; experiment: Antibacterial activity against 98 member subset of carbapenem resistant Acinetobacter baumannii assessed as assessed as inhibition of bacterial growth by microdilution method; format: functional
Procedure, shortened: (§4)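 Broth microdilution in Chelex-treated, iron-depleted cation-adjusted Mueller-Hinton broth, following the protocol used for siderophore-containing antibiotics; inoculum lowered to 6 × 10^4 cfu/mL; MIC read as growth inhibition, in μg/mL.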

[8] = system: Acinetobacter baumannii; experiment: Antibacterial activity against carbapenem susceptible Acinetobacter baumannii isolate PR-478 assessed as bacterial growth inhibition by microdilution method; format: functional; procedure, shortened: as §3
[9] = Plasma concentration in SC dosed CD-1 mouse treated four times at 6 hrs interval measured after 8 hrs; format: ADME, organism-based
Procedure, shortened: (§5)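 CD-1 mice dosed SC at 50 mg/kg. Plasma sampled at 0.167 to 24 h, three individual mice per time point, reported as mean and SD in ng/mL.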

[10] = Substrate activity at VIM-2 (unknown origin) assessed as Kcat by measuring hydrolysis by spectrophotometry; format: ADME
Procedure, shortened: (§6)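 Substrate hydrolysis (600 μM start) followed at 336 nm (Δε336 = −4362 M−1 cm−1, 0.2 cm cuvette) to completion; velocities over 10 s intervals along progress curve; Km, Vmax from double reciprocal plot, kcat = Vmax/[E].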

[11] = system: Acinetobacter baumannii; experiment: Antibacterial activity against carbapenem resistant Acinetobacter baumannii isolate PR-387 assessed as bacterial growth inhibition by microdilution method; format: functional; procedure, shortened: as §4
[12] = Substrate activity at OXA-23 (unknown origin) assessed as Kcat by measuring hydrolysis by spectrophotometry; format: ADME
[13] = Substrate activity at IMP-1 (unknown origin) assessed as Kcat by measuring hydrolysis by spectrophotometry; format: ADME; procedure, shortened: as §6
[14] = system: Acinetobacter baumannii; experiment: Antibacterial activity against carbapenem resistant Acinetobacter baumannii isolate PR-345 assessed as inhibition of bacterial growth in presence of 20 ug/ml sulbactam by microdilution method; format: functional; conditions: dose 20 µg/ml
[15] = Substrate activity at NDM1 (unknown origin) assessed as Kcat by measuring hydrolysis by spectrophotometry; format: ADME; procedure, shortened: as §6
[16] = system: Acinetobacter baumannii; experiment: Antibacterial activity against carbapenem resistant Acinetobacter baumannii isolate PR-326 assessed as inhibition of bacterial growth in presence of 20 ug/ml sulbactam by microdilution method; format: functional; conditions: dose 20 µg/ml
[17] = system: Acinetobacter baumannii; experiment: Antibacterial activity against carbapenem resistant Acinetobacter baumannii isolate PR-482 assessed as inhibition of bacterial growth in presence of 20 ug/ml sulbactam by microdilution method; format: functional; conditions: dose 20 µg/ml; procedure, shortened: as §3
[18] = Antibacterial activity against carbapenem susceptible Acinetobacter nosocomialis isolate PR-412 assessed as inhibition of bacterial growth at 1:1 compound to sulbactam concentration by microdilution method; format: functional; procedure, shortened: as §3
[19] = system: Acinetobacter baumannii; experiment: Antibacterial activity against carbapenem resistant Acinetobacter baumannii isolate PR-384 assessed as inhibition of bacterial growth in presence of 20 ug/ml sulbactam by microdilution method; format: functional; conditions: dose 20 µg/ml
[20] = Antibacterial activity against carbapenem susceptible Acinetobacter nosocomialis isolate PR-362 assessed as bacterial growth inhibition by microdilution method; format: functional; procedure, shortened: as §3
[21] = system: Acinetobacter baumannii; experiment: Antibacterial activity against carbapenem resistant Acinetobacter baumannii isolate PR-314 assessed as inhibition of bacterial growth at 1:1 compound to sulbactam concentration by microdilution method; format: functional; procedure, shortened: as §2
[22] = Plasma concentration in SC dosed CD-1 mouse treated four times at 6 hrs interval measured after 24 hrs; format: ADME, organism-based; procedure, shortened: as §5
[23] = system: Acinetobacter baumannii; experiment: Antibacterial activity against carbapenem resistant Acinetobacter baumannii isolate PR-342 assessed as bacterial growth inhibition by microdilution method; format: functional; procedure, shortened: as §4
[24] = system: Acinetobacter baumannii; experiment: Antibacterial activity against carbapenem susceptible Acinetobacter baumannii isolate PR-340 assessed as inhibition of bacterial growth at 1:1 compound to sulbactam concentration by microdilution method
[25] = system: Acinetobacter baumannii; experiment: Antibacterial activity against carbapenem resistant Acinetobacter baumannii isolate PR-325 assessed as bacterial growth inhibition by microdilution method; format: functional; procedure, shortened: as §4
[26] = Antibacterial activity against carbapenem susceptible Acinetobacter nosocomialis isolate PR-365 assessed as bacterial growth inhibition by microdilution method; format: functional; procedure, shortened: as §3
[27] = system: Pseudomonas aeruginosa; experiment: Antibacterial activity against wild type Pseudomonas aeruginosa isolate PR-606 assessed as inhibition of bacterial growth by microdilution method; format: functional; procedure, shortened: as §3
[28] = system: Pseudomonas aeruginosa; experiment: Antibacterial activity against wild type Pseudomonas aeruginosa isolate PR-673 leucine at 533 residue assessed as inhibition of bacterial growth by microdilution method; format: functional; procedure, shortened: as §3
[29] = Antibacterial activity against carbapenem susceptible Acinetobacter nosocomialis isolate PR-491 assessed as inhibition of bacterial growth in presence of 20 ug/ml sulbactam by microdilution method; format: functional; conditions: dose 20 µg/ml; procedure, shortened: as §1
[30] = system: Acinetobacter baumannii; experiment: Antibacterial activity against carbapenem susceptible Acinetobacter baumannii isolate PR-434 assessed as inhibition of bacterial growth at 1:1 compound to sulbactam concentration by microdilution method; format: functional
Procedure, shortened: (§7)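 Broth microdilution MIC in Chelex-treated, iron-depleted cation-adjusted Mueller-Hinton broth, inoculum 6 × 10^4 cfu/mL. Compound and sulbactam combined 1:1 by mass in a 2-fold dilution series.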

[31] = system: Acinetobacter baumannii; experiment: Antibacterial activity against carbapenem resistant Acinetobacter baumannii isolate PR-345 assessed as bacterial growth inhibition by microdilution method; format: functional; procedure, shortened: as §4
[32] = Metabolic stability in CD-1 mouse microsomes assessed as half life; format: ADME, Microsome
[33] = system: Acinetobacter baumannii; experiment: Antibacterial activity against carbapenem susceptible Acinetobacter baumannii isolate PR-464 assessed as inhibition of bacterial growth at 1:1 compound to sulbactam concentration by microdilution method; format: functional; procedure, shortened: as §7
[34] = Plasma concentration in SC dosed CD-1 mouse treated four times at 6 hrs interval measured after 6 hrs; format: ADME, organism-based; procedure, shortened: as §5
[35] = system: Acinetobacter baumannii; experiment: Antibacterial activity against carbapenem resistant Acinetobacter baumannii isolate PR-314 assessed as inhibition of bacterial growth in presence of 20 ug/ml sulbactam by microdilution method; format: functional; conditions: dose 20 µg/ml
[36] = Plasma protein binding in mouse; conditions: read-out: PPB (converted)
[37] = system: Acinetobacter baumannii; experiment: Antibacterial activity against carbapenem resistant Acinetobacter baumannii isolate PR-326 assessed as bacterial growth inhibition by microdilution method; format: functional; procedure, shortened: as §4

COX-1, sequence (P23219 whole entry): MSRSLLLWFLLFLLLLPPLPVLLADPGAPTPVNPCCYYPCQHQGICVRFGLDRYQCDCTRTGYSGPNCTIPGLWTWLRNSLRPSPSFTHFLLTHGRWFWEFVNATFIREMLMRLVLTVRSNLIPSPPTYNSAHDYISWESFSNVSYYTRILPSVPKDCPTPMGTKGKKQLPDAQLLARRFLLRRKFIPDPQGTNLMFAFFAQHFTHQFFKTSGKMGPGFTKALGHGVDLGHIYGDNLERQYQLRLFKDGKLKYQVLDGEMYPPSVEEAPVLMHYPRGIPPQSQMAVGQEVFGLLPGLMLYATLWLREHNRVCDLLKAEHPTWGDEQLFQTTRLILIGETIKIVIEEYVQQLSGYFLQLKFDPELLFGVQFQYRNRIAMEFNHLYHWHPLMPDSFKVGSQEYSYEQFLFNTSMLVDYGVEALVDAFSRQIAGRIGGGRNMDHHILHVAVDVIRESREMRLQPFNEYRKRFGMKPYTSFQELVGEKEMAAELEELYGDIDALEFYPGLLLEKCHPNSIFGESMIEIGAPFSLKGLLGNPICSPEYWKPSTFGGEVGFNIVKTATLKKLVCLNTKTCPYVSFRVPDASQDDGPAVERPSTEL

CC(C)(O/N=C(\C(=O)N[C@H]1CN2CC(C(=O)NCCN3C(=O)c4cc(O)c(O)cc4C3=O)=C(C(=O)O)N2C1=O)c1nc(N)sc1Cl)C(=O)O
MIC [1]: ≤ 0.25 µg/mL
inhibition at 30 µM [2]: > 50%
MIC [3]: 16 µg/mL
permeability [4]: Impermeable
MIC [5]: > 16 µg/mL
MIC [6]: ≤ 0.25 µg/mL
MIC90 [7]: > 16 µg/mL
MIC [8]: 16 µg/mL
concentration at 8 h [9]: 1200 ng/mL
Kcat [10]: 54 s⁻¹
MIC [11]: > 16 µg/mL
Kcat [12]: Nottraceable
Kcat [13]: 5 s⁻¹
MIC [14]: ≤ 0.25 µg/mL
Kcat [15]: 35 s⁻¹
MIC [16]: ≤ 0.25 µg/mL
MIC [17]: ≤ 0.25 µg/mL
MIC [18]: 1 µg/mL
MIC [19]: > 16 µg/mL
MIC [20]: > 16 µg/mL
MIC [21]: 4 µg/mL
concentration at 24 h [22]: 601 ng/mL
MIC [23]: 16 µg/mL
MIC [24]: 1 µg/mL
MIC [25]: > 16 µg/mL
MIC [26]: > 16 µg/mL
MIC [27]: > 16 µg/mL
MIC [28]: > 16 µg/mL
MIC [29]: ≤ 0.25 µg/mL
MIC [30]: 2 µg/mL
MIC [31]: > 16 µg/mL
t1/2 [32]: > 1 h
MIC [33]: ≤ 0.25 µg/mL
concentration at 6 h [34]: 1320 ng/mL
MIC [35]: ≤ 0.25 µg/mL
fraction unbound [36]: 0.06
MIC [37]: > 16 µg/mL

Source: ChEMBL document CHEMBL4842318, “A γ-lactam siderophore antibiotic effective against multidrug-resistant Pseudomonas aeruginosa, Klebsiella pneumoniae, and Acinetobacter spp” (Eur J Med Chem, 2021)
